Screens (PubChem)
The list is not random: actives were taken first. Their share in the collection is about 3.1%.
PRMT1 FP inh: PRMT1 (human) inhibition, primary screen; AID 652257; inhibition, % at 2.79 µM; 370,000 tested, 1.3% active; recombinant PRMT1, activity-based probe fluorescence polarization;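 active = inhibition above about 21% made by adding two undisclosed values, limit read from the data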
Target sequence (Q99873 whole entry, looked up): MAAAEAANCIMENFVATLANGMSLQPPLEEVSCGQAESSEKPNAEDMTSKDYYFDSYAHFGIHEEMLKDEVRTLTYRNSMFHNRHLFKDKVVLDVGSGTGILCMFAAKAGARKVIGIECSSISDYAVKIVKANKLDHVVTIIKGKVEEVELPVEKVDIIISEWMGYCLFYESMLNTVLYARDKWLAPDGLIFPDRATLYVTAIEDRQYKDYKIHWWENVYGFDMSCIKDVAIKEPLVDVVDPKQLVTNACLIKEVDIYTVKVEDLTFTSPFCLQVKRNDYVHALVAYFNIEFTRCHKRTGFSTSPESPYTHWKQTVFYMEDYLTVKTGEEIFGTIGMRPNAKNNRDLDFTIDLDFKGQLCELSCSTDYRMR
RBBP9 inhibitor: blocks human serine hydrolase RBBP9 | recombinant RBBP9, FP-Rh probe fluorescence polarization | inhibition, % at 7.94 µM | 220,000 tested, 0.2% active | AID 1515;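 active = inhibition above the campaign mean of all tested compounds plus 3 SD, cut at about 14% in these data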
Target sequence (O75884 whole entry, looked up): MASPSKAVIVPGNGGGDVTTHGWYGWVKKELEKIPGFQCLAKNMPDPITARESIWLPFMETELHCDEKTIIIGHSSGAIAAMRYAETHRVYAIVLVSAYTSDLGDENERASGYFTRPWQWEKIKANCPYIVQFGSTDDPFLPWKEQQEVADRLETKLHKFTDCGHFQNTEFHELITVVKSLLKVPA
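Assay system: recombinant human RBBP9; Reagent: Serine-hydrolase probe FP-Rh, 375 nM pre-mixing; Doses: 7.94 µM single dose, 0.794% DMSO; Incubation: 30 min then 45 min, 25 °C; Detection: fluorescence polarization (mP), excitation 525 nm, emission 598 nm; Evaluation: percent inhibition from mP, scaled between DMSO and no-protein wells.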
LEDGF integ inh: blocks HIV-1 LEDGF/p75-dependent DNA integration; AID 743269; 370,000 tested, 0.64% active; TR-FRET IN-LEDGF/p75 DNA integration, Eu/Cy5; inhibition, % at 3.7 µM;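 active = inhibition above the screen-wide mean plus 3 SD, cut at about 13% in these data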;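 note: signal is the Cy5 over europium emission ratio at 671 and 618 nm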
ABHD5-PLIN5 inh: ABHD5-PLIN5 protein interaction inhibition; Q00G26+Q8WTS1; Split G. princeps luciferase complementation, luminescence, 4 h; inhibition, % at 4 µM; 360,000 tested, 0.78% active; AID 602281;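 active = inhibition above the mean inhibition across every tested compound plus 3 SD, cut at about 22% in these data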
MBD2 DNA inh: inhibitors of human MBD2 binding to methylated oligonucleotide | Q9UBB5 | TR-FRET | inhibition, % at 4.4 µM | 370,000 tested, 0.31% active; in the data active = inhibition above about 13%
UHRF1 binding: UHRF1 methyl-DNA binding inhibition; inhibition, % at 4.4 µM; AID 687016; Q96T88; UHRF1 binding to methylated oligo, TR-FRET; 370,000 tested, 0.75% active;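 note: UHRF1 SRA domain binding a hemimethylated CpG hairpin DNA probe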
UHRF1 DNA bind: UHRF1 methyl-oligo binding inhibition as MBD2 counter-screen; shares compounds with MBD2 DNA inh; AID 720530; inhibition, % at 4.4 µM; 1,000 tested, 25% active; UHRF1 binding to methylated oligonucleotide, TR-FRET;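 note: UHRF1 SRA domain binding a labeled hemimethylated CpG hairpin DNA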
MBD2 confirm: MBD2-DBD methyl-DNA binding inhibition, TR-FRET confirmation; 1,000 tested, 26% active; TR-FRET MBD2-DBD binding to methylated oligonucleotide; inhibition, % at 4.4 µM; shares compounds with MBD2 DNA inh; in the data active = inhibition above about 14%
Large screens that a line does not name were inactive (follow-up assays come after a bar, where shown). Cut-off read from the data, not from the text of the source, unless noted: active = inhibition above about 21%; inactive = the rest.

CCCCOCC1CN(CCCC)S(=O)(=O)c2c(cccc2N2CCCCC2)O1 (stereo not drawn)	none (no result: RBBP9 inhibitor, ABHD5-PLIN5 inh)
CC(=O)NC(Cc1c[nH]c2ccccc12)C(=O)OCC(=O)N1CCN(S(=O)(=O)c2ccc(Cl)cc2)CC1 (stereo not drawn)	none (no result: RBBP9 inhibitor)
C[C@@H]1NS(=O)(=O)c2ccc(F)cc2O[C@@H]1c1ccccc1	none (no result: RBBP9 inhibitor, ABHD5-PLIN5 inh)
O=C1c2ccccc2C(=O)c2c(NCCCN(CCO)CCO)cccc21	MBD2 DNA inh 56, UHRF1 binding 36 | UHRF1 DNA bind 57 | MBD2 confirm 59
COC(=O)C1=C(C)N(Cc2ccc(C(F)(F)F)cc2)C(=NCc2ccccc2C(F)(F)F)NC1c1ccc(Cl)cc1 (stereo not drawn)	none (no result: RBBP9 inhibitor, ABHD5-PLIN5 inh)
COc1ccc(OCC2CN(Cc3ccccc3)S(=O)(=O)CCO2)cc1 (stereo not drawn)	none (no result: RBBP9 inhibitor, ABHD5-PLIN5 inh)
NC(=S)N=Nc1c(O)cc(O)c2[nH]c(=O)ccc12	PRMT1 FP inh 70, LEDGF integ inh 30, ABHD5-PLIN5 inh 29, MBD2 DNA inh 15, UHRF1 binding 42 (no result: RBBP9 inhibitor) | UHRF1 DNA bind inactive | MBD2 confirm inactive
CC1(C(=O)NS(=O)(=O)c2ccc(Br)cc2)CCN1C(=O)CC1CCCCC1 (stereo not drawn)	MBD2 DNA inh 18 (no result: RBBP9 inhibitor) | UHRF1 DNA bind inactive | MBD2 confirm inactive
CCCCn1c(N)c(N(CC(C)C)C(=O)C(C)SCc2nc3sc(C)c(C)c3c(=O)[nH]2)c(=O)[nH]c1=O (stereo not drawn)	MBD2 DNA inh 20 (no result: RBBP9 inhibitor) | UHRF1 DNA bind inactive | MBD2 confirm inactive
Cc1ccc2cc3c(N)c(C(=O)N4CCOCC4)sc3nc2c1	none
O=S1(=O)c2ccc(N3CCCC3)cc2Oc2ccccc2CN1Cc1cn(Cc2ccc(C(F)(F)F)cc2)nn1	none (no result: RBBP9 inhibitor, ABHD5-PLIN5 inh)
CN(C)c1ccc(C=c2c3ccccc3n3c2c2ccccc2[n+]3C)cc1	none (no result: RBBP9 inhibitor)
CC(C)(C)OC(=O)N1CCC(c2cc(=O)n3[nH]cc(C(=O)Nc4ccc(F)c(Cl)c4)c3n2)CC1	none
Cn1cccc1CC(=O)N/N=C/C=C/c1ccco1	LEDGF integ inh 48, MBD2 DNA inh 23, UHRF1 binding 53 | UHRF1 DNA bind 26 | MBD2 confirm 24
O=C(NCCc1c[nH]c2ccccc12)c1ccc(Br)o1	MBD2 DNA inh 16, UHRF1 binding 21 (no result: RBBP9 inhibitor) | UHRF1 DNA bind inactive | MBD2 confirm inactive
Cc1nc(SCC(N)=O)[nH]c(=O)c1C	none (no result: RBBP9 inhibitor, ABHD5-PLIN5 inh)
Cn1c(=O)c2[nH]c(-c3ccccc3Cl)c(O)c2n(C)c1=O	none
CN(C(=O)c1cccs1)c1ccccc1C(=O)O	MBD2 DNA inh 16, UHRF1 binding 32 | UHRF1 DNA bind inactive | MBD2 confirm inactive
CCOc1cccc(CN2CCCC(CNC(=O)c3cccc(OC)c3OC)C2)c1 (stereo not drawn)	MBD2 DNA inh 16 (no result: RBBP9 inhibitor) | UHRF1 DNA bind inactive | MBD2 confirm inactive
Cc1cc(NC(=NC2CC2)c2ccccc2F)n(-c2ccccc2)n1	MBD2 DNA inh 15, UHRF1 binding 21 | UHRF1 DNA bind inactive | MBD2 confirm inactive
C=CCN1C(=O)[C@H](CC(=O)N2CCN(C(=O)c3ccco3)CC2)[C@@]2(C(=O)OCC)CCCC=C12	none (no result: RBBP9 inhibitor, ABHD5-PLIN5 inh)
O=C(c1ccc(C(F)(F)F)cc1)N1CCC(=O)N(C(COCc2ccc(Cl)cc2)Cc2ccccc2)CC1 (stereo not drawn)	none
Cc1ccc(NC(=O)[C@@H](Cc2ccccc2)NC(=O)[C@H]2O[C@@H](n3ccc(=O)[nH]c3=O)[C@H](O)[C@@H]2O)cc1C	none (no result: RBBP9 inhibitor, ABHD5-PLIN5 inh)
COc1cccc2c1NC(C(=O)O)C1CC=CC21 (stereo not drawn)	none (no result: PRMT1 FP inh, LEDGF integ inh, MBD2 DNA inh, UHRF1 binding)
CNC12CCc3cc(OC)c(OC)c(c31)-c1cc3c(cc1C2)OCO3 (stereo not drawn)	MBD2 DNA inh 23, UHRF1 binding 30 (no result: RBBP9 inhibitor, ABHD5-PLIN5 inh) | UHRF1 DNA bind inactive | MBD2 confirm inactive
Cc1ccc(C)c(NC(=O)Cn2nc(C)c3ccccc3c2=O)c1	MBD2 DNA inh 17 (no result: RBBP9 inhibitor) | UHRF1 DNA bind inactive | MBD2 confirm inactive
O=C(O)c1ccc(-n2cccc2/C=N\NC(=O)c2cc3cc(Br)ccc3o2)cc1	MBD2 DNA inh 33, UHRF1 binding 62 | UHRF1 DNA bind 66 | MBD2 confirm 41
Cc1cc(C)c2c(N)c3cccc(C)c3nc2n1	MBD2 DNA inh 25, UHRF1 binding 29 | UHRF1 DNA bind 38 | MBD2 confirm 41
CCOC(=O)Nc1cc(=O)c([N+](=O)[O-])c(N)[nH]1	none (no result: RBBP9 inhibitor, ABHD5-PLIN5 inh)
COCCN(C(=O)COC(=O)c1cc2c(s1)CCC2)c1c(N)n(Cc2ccccc2)c(=O)[nH]c1=O	LEDGF integ inh 54, MBD2 DNA inh 65, UHRF1 binding 96 (no result: RBBP9 inhibitor) | UHRF1 DNA bind 100 | MBD2 confirm 91
OCCN1CCCC12CCC(c1ccccc1)CC2 (stereo not drawn)	none (no result: RBBP9 inhibitor, ABHD5-PLIN5 inh)
O=C(CC1CCCC1)N1CC[C@H]2[C@H](CCCN2Cc2ccc(F)cc2)C1	none (no result: RBBP9 inhibitor, ABHD5-PLIN5 inh)
C[C@@H]1ON(C)[C@H]2C[C@H]3c4[nH]c5cccc(-c6ccccc6F)c5c4CCN3C(=O)[C@@H]12	none (no result: RBBP9 inhibitor, ABHD5-PLIN5 inh)
C[C@@H](/C=C/C(=O)OC(C)(C)C)Sc1ccc(C(C)(C)C)cc1	MBD2 DNA inh 18 (no result: RBBP9 inhibitor, ABHD5-PLIN5 inh) | UHRF1 DNA bind inactive | MBD2 confirm inactive
O=C(N1CCc2ccccc2C1)n1cc(C(O)(c2ccccc2)c2ccccc2)nn1	none (no result: RBBP9 inhibitor, ABHD5-PLIN5 inh)
CCN(CC(=O)NC(C)(C)C)Cc1nc2c(Br)cc(Br)cc2c(=O)[nH]1	MBD2 DNA inh 41 | UHRF1 DNA bind inactive | MBD2 confirm inactive
